Results reported in ChEMBL document CHEMBL1138525 (J Med Chem, 2009).
Calls of active or inactive are those of the source. The calls are words filed in the database; no cut-off is given here.

Assays:
[1] = test system: P2Y purinoceptor 2 (Homo sapiens), P41231 [UNDEFINED MUTATION]; assay: Ratio of IC50 for N-terminal HA epitope-tagged human P2Y2 receptor C278S mutant to IC50 for wild type 3 human P2Y2 receptor
P2Y purinoceptor 2 [2] = biological target: P2Y purinoceptor 2 (Homo sapiens, UniProt P41231, Y198A); assay: Antagonist activity at N-terminal HA epitope-tagged human P2Y2 receptor Y198A mutant expressed in human 1321N1 cells assessed as inhibition of UTP-induced calcium mobilization; type: functional, cell-based
How it was run: (§1)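 1321N1 cells expressing wild-type or mutant receptor were dye-loaded with Oregon Green BAPTA-1/AM in Krebs-HEPES pH 7.4. Antagonist was preincubated for 20 min at 28 °C in the dark. Cells were then stimulated with UTP at a concentration giving 80-90% of maximal response. Calcium fluorescence read at 520 nm (excitation 485 nm).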

P2Y purinoceptor 2 [3] = biological target: T1, P2Y purinoceptor 2 (Homo sapiens, UniProt P41231); assay: Antagonist activity at N-terminal HA epitope-tagged wild type 4 human P2Y2 receptor expressed in human 1321N1 cells assessed as inhibition of UTP-induced calcium mobilization; type: functional, cell-based
P2Y purinoceptor 2 [4] = biological target: P2Y purinoceptor 2 (Homo sapiens, UniProt P41231, R177A/R180A); assay: Antagonist activity at N-terminal HA epitope-tagged human P2Y2 receptor R177A_R180A double mutant expressed in human 1321N1 cells assessed as inhibition of UTP-induced calcium mobilization; type: functional, cell-based; how it was run: as §1
P2Y purinoceptor 2 [5] = biological target: P2Y purinoceptor 2 (Homo sapiens, UniProt P41231, Y118A); assay: Antagonist activity at N-terminal HA epitope-tagged human P2Y2 receptor Y118A mutant expressed in human 1321N1 cells assessed as inhibition of UTP-induced calcium mobilization; type: functional, cell-based; how it was run: as §1
P2Y purinoceptor 2 [6] = biological target: T1, P2Y purinoceptor 2; assay: Antagonist activity at N-terminal HA epitope-tagged wild type 3 human P2Y2 receptor expressed in human 1321N1 cells assessed as inhibition of UTP-induced calcium mobilization; type: functional, cell-based; how it was run: as §1
P2Y purinoceptor 2 [7] = biological target: P2Y purinoceptor 2 (Homo sapiens, UniProt P41231, Y114A); assay: Antagonist activity at N-terminal HA epitope-tagged human P2Y2 receptor Y114A mutant expressed in human 1321N1 cells assessed as inhibition of UTP-induced calcium mobilization; type: functional, cell-based; how it was run: as §1
P2Y purinoceptor 2 [8] = biological target: P2Y purinoceptor 2 (Homo sapiens, UniProt P41231, C278S); assay: Antagonist activity at N-terminal HA epitope-tagged human P2Y2 receptor C278S mutant expressed in human 1321N1 cells assessed as inhibition of UTP-induced calcium mobilization; type: functional, cell-based; how it was run: as §1
P2Y purinoceptor 2 [9] = biological target: T1, P2Y purinoceptor 2; assay: Agonist activity at N-terminal HA epitope-tagged human P2Y2 receptor expressed in human 1321N1 cells assessed as increase in intracellular calcium level at 100 µM
P2Y purinoceptor 2 [10] = biological target: T1, P2Y purinoceptor 2; assay: Agonist activity at N-terminal HA epitope-tagged wild type 3 human P2Y2 receptor expressed in human 1321N1 cells assessed as increase in intracellular calcium level relative to carbachol; type: functional, cell-based
How it was run: (§2)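 Retrovirally transduced stable 1321N1 astrocytoma lines (wild-type lines of differing expression, or mutants) in suspension, loaded with Oregon Green BAPTA-1/AM for 1 h at room temperature. Cells were plated at 150000 per well in Krebs-HEPES pH 7.4 and held 20 min at 28 °C in the dark. Agonist was then injected, with fluorescence read at ex 485/em 520 nm for 60 × 0.4 s.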

P2Y purinoceptor 2 [11] = biological target: T1, P2Y purinoceptor 2; assay: Agonist activity at N-terminal HA epitope-tagged wild type 4 human P2Y2 receptor expressed in human 1321N1 cells assessed as increase in intracellular calcium level relative to carbachol; type: functional, cell-based; how it was run: as §2
[12] = test system: P2Y purinoceptor 2 (Homo sapiens), P41231 [Y118A]; assay: Agonist activity at N-terminal HA epitope-tagged human P2Y2 receptor Y118A mutant expressed in human 1321N1 cells assessed as increase in intracellular calcium level relative to carbachol; type: functional, cell-based; how it was run: as §2
[13] = test system: P2Y purinoceptor 2 (Homo sapiens), P41231 [R177A,R180A]; assay: Agonist activity at N-terminal HA epitope-tagged human P2Y2 receptor R177A_R180A double mutant expressed in human 1321N1 cells assessed as increase in intracellular calcium level relative to carbachol; type: functional, cell-based; how it was run: as §2
[14] = test system: P2Y purinoceptor 2 (Homo sapiens), P41231 [Y114A]; assay: Agonist activity at N-terminal HA epitope-tagged human P2Y2 receptor Y114A mutant expressed in human 1321N1 cells assessed as increase in intracellular calcium level relative to carbachol; type: functional, cell-based; how it was run: as §2
[15] = test system: P2Y purinoceptor 2 (Homo sapiens), P41231 [R177A]; assay: Agonist activity at N-terminal HA epitope-tagged human P2Y2 receptor R177A mutant expressed in human 1321N1 cells assessed as increase in intracellular calcium level relative to carbachol; type: functional, cell-based; how it was run: as §2
[16] = test system: P2Y purinoceptor 2 (Homo sapiens), P41231 [R272A]; assay: Agonist activity at N-terminal HA epitope-tagged human P2Y2 receptor R272A mutant expressed in human 1321N1 cells assessed as increase in intracellular calcium level up to 300 uM relative to carbachol; type: functional, cell-based; how it was run: as §2
[17] = test system: P2Y purinoceptor 2 (Homo sapiens), P41231 [S296A]; assay: Agonist activity at N-terminal HA epitope-tagged human P2Y2 receptor S296A mutant expressed in human 1321N1 cells assessed as increase in intracellular calcium level relative to carbachol; type: functional, cell-based; how it was run: as §2
[18] = test system: P2Y purinoceptor 2 (Homo sapiens), P41231 [Y198A]; assay: Agonist activity at N-terminal HA epitope-tagged human P2Y2 receptor Y198A mutant expressed in human 1321N1 cells assessed as increase in intracellular calcium level relative to carbachol; type: functional, cell-based; how it was run: as §2
[19] = test system: P2Y purinoceptor 2 (Homo sapiens), P41231 [R180A]; assay: Agonist activity at N-terminal HA epitope-tagged human P2Y2 receptor R180A mutant expressed in human 1321N1 cells assessed as increase in intracellular calcium level relative to carbachol; type: functional, cell-based; how it was run: as §2
[20] = test system: P2Y purinoceptor 2 (Homo sapiens), P41231 [R194H]; assay: Agonist activity at N-terminal HA epitope-tagged human P2Y2 receptor R194H mutant expressed in human 1321N1 cells assessed as increase in intracellular calcium level relative to carbachol; type: functional, cell-based; how it was run: as §2
[21] = test system: P2Y purinoceptor 2 (Homo sapiens), P41231 [C278S]; assay: Agonist activity at N-terminal HA epitope-tagged human P2Y2 receptor C278S mutant expressed in human 1321N1 cells assessed as increase in intracellular calcium level relative to carbachol; type: functional, cell-based; how it was run: as §2
Chain of P2Y purinoceptor 2 (Homo sapiens), P41231 [C278S] (P41231 whole entry C278S): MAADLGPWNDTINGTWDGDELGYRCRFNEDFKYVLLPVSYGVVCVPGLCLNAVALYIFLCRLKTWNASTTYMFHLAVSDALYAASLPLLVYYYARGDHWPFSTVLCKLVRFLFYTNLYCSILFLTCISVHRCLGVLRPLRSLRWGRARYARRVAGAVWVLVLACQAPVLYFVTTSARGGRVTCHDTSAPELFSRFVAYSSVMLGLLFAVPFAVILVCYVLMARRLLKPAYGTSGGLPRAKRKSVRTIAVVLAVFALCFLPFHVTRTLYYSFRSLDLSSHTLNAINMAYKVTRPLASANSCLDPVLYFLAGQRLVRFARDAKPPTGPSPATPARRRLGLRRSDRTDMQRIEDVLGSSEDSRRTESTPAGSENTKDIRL

T1 sequence (P41231 whole entry): as the sequence (P41231 whole entry C278S) above, with S278C counted along it
Chain of P2Y purinoceptor 2 (Homo sapiens), P41231 [Y114A] (P41231 whole entry Y114A): as the sequence (P41231 whole entry C278S) above, with Y114A, S278C counted along it
Chain of P2Y purinoceptor 2 (Homo sapiens, UniProt P41231, Y114A) (P41231 whole entry Y114A): as the sequence (P41231 whole entry C278S) above, with Y114A, S278C counted along it
Chain of P2Y purinoceptor 2 (Homo sapiens), P41231 [R177A,R180A] (P41231 whole entry R177A/R180A): as the sequence (P41231 whole entry C278S) above, with R177A, R180A, S278C counted along it
Chain of P2Y purinoceptor 2 (Homo sapiens, UniProt P41231, R177A/R180A) (P41231 whole entry R177A/R180A): as the sequence (P41231 whole entry C278S) above, with R177A, R180A, S278C counted along it
Chain of P2Y purinoceptor 2 (Homo sapiens), P41231 [R180A] (P41231 whole entry R180A): as the sequence (P41231 whole entry C278S) above, with R180A, S278C counted along it
Chain of P2Y purinoceptor 2 (Homo sapiens), P41231 [R272A] (P41231 whole entry R272A): as the sequence (P41231 whole entry C278S) above, with R272A, S278C counted along it
Chain of P2Y purinoceptor 2 (Homo sapiens), P41231 [Y118A] (P41231 whole entry Y118A): as the sequence (P41231 whole entry C278S) above, with Y118A, S278C counted along it
Chain of P2Y purinoceptor 2 (Homo sapiens, UniProt P41231, Y118A) (P41231 whole entry Y118A): as the sequence (P41231 whole entry C278S) above, with Y118A, S278C counted along it
Chain of P2Y purinoceptor 2 (Homo sapiens, UniProt P41231, Y198A) (P41231 whole entry Y198A): as the sequence (P41231 whole entry C278S) above, with Y198A, S278C counted along it
Chain of P2Y purinoceptor 2 (Homo sapiens), P41231 [Y198A] (P41231 whole entry Y198A): as the sequence (P41231 whole entry C278S) above, with Y198A, S278C counted along it
Chain of P2Y purinoceptor 2 (Homo sapiens, UniProt P41231, C278S) (P41231 whole entry C278S): as the sequence (P41231 whole entry C278S) above
Chain of P2Y purinoceptor 2 (Homo sapiens), P41231 [S296A] (P41231 whole entry S296A): as the sequence (P41231 whole entry C278S) above, with S278C, S296A counted along it
Chain of P2Y purinoceptor 2 (Homo sapiens), P41231 [UNDEFINED MUTATION] (P41231 whole entry, looked up, stated change not applied): as the sequence (P41231 whole entry C278S) above, with S278C counted along it
Chain of P2Y purinoceptor 2 (Homo sapiens), P41231 [R177A] (P41231 whole entry R177A): as the sequence (P41231 whole entry C278S) above, with R177A, S278C counted along it
Chain of P2Y purinoceptor 2 (Homo sapiens), P41231 [R194H] (P41231 whole entry R194H): as the sequence (P41231 whole entry C278S) above, with R194H, S278C counted along it

## COc1ccc(Nc2cc(S(=O)(=O)O)c(N)c3c2C(=O)c2ccccc2C3=O)cc1
[1]
  Ratio IC50: 0.2
P2Y purinoceptor 2 [2]
  IC50: 21.1 µM
P2Y purinoceptor 2 [3]
  IC50: 21.7 µM
P2Y purinoceptor 2 [4]
  IC50: 26.5 µM
P2Y purinoceptor 2 [5]
  IC50: 22.4 µM
P2Y purinoceptor 2 [6]
  IC50: 21.9 µM
P2Y purinoceptor 2 [7]
  IC50: 24.6 µM
P2Y purinoceptor 2 [8]
  IC50: 3.44 µM

## C[N+](C)(C)CCOC(N)=O
P2Y purinoceptor 2 [9]
  Activity: Active

## O=c1ccn([C@@H]2O[C@H](COP(=O)(O)OP(=O)(O)OP(=O)(O)OP(=O)(O)OC[C@H]3O[C@@H](n4ccc(=O)[nH]c4=O)[C@H](O)[C@@H]3O)[C@@H](O)[C@H]2O)c(=O)[nH]1
P2Y purinoceptor 2 [10]
  Efficacy: 60%
P2Y purinoceptor 2 [11]
  Efficacy: 98%
[12]
  Efficacy: 25%
[13]
  Efficacy: 101%
[14]
  Efficacy: 142%
[15]
  Efficacy: 102%
[16]
  Efficacy: inactive
[17]
  Efficacy: 5%
[18]
  Efficacy: 127%
[19]
  Efficacy: 72%
[20]
  Efficacy: 85%
[21]
  Efficacy: inactive
